For series [1], the target named is T1, Albumin (Homo sapiens, UniProt P02768). The series is described as follows: Binding affinity to human serum albumin by fluorescence quenching measurement. To be noted: isolated protein. It counts as ADME. The essentials: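 HSA intrinsic (Trp) fluorescence quenching at 298 K in 50 mM phosphate buffer, pH 7. HSA was held at a fixed level while compound amounts were increased. Excitation 280 nm, emission recorded 290–360 nm, intensity taken at 350 nm; samples read 2 min after mixing, with buffer blanks. Ka was obtained by fitting the modified Stern–Volmer equation.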

Series [2] can be described thus: Aqueous solubility assessed per 100 g in pure water. As to conditions: pH 7.
The nature of series [3]: Solubility in phosphate buffer assessed per 100 g at pH 7. The class given is physicochemical. The essentials:
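Excess solid stirred 1 h with pure water or 50 mM phosphate buffer (pH 7; 20 mM NaH2PO4 + 30 mM Na2HPO4) in a sealed dual-wall flask held at 295 K by circulating water. The solid was removed by two 2-min centrifugations. Dissolved content was read by UV–vis at 304 nm and converted using an extinction coefficient of 33,913 M-1 cm-1.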

For series [4], the target named is T1, Albumin. The experiment in a line: Binding affinity to human serum albumin at 4 uM by fluorescence enhancing measurement. As to conditions: isolated protein. It counts as ADME. The essentials:
(§1)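 HSA binding was read as the resveratrol-moiety fluorescence at 388 nm. The compound was fixed at 4 µM in 50 mM phosphate buffer, pH 7, with HSA either fixed at 4 µM or increased from 2 to 16 µM, at 298 K. Solutions were read 2 min after mixing against buffer/HSA blanks. Ka came from a non-linear fit of fluorescence versus [HSA].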

Series [5] has as its target T1, Albumin. The series is described as follows: Binding affinity to human serum albumin assessed as decrease in UV absorbance by UV-vis measurement. The class given is ADME. On the set-up: scale not given: the % may be the effect or the level left. To be noted: isolated protein. The method in brief: (§2)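 The compound was held at 4 µM in 50 mM phosphate buffer, pH 7 (20 mM NaH2PO4 and 30 mM Na2HPO4), and HSA was added at increasing concentrations. UV–vis absorbance of the compound was read at 318 nm, 2 min after thorough mixing. Buffers without HSA and with matching HSA levels served as blanks. Each compound solution was used only once.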

For series [6], the target named is T1, Albumin. The series is described as follows: Binding affinity to human serum albumin at 4 uM by UV-vis measurement. The class given is ADME. The essentials:
as §2

Series [7] is described as follows: Solubility in over saturated phosphate buffer assessed per 100 g at pH 7 after 2 mins. The class given is physicochemical. To be noted: pH 7, 2 min. The method in brief:
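Over-saturated solution made by tapping a suspension in 50 mM phosphate buffer (pH 7) for 2 min at 295 K. Content was read by UV–vis at 304 nm and converted using an extinction coefficient of 33,913 M-1 cm-1.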

Series [8] concerns the target T1, Albumin. The experiment in a line: Binding affinity to human serum albumin assessed as increase in drug-induced fluorescence at 4 uM by fluorescence enhancing measurement. It counts as ADME. As to conditions: isolated protein. The essentials:
as §1

T1 sequence (P02768 whole entry): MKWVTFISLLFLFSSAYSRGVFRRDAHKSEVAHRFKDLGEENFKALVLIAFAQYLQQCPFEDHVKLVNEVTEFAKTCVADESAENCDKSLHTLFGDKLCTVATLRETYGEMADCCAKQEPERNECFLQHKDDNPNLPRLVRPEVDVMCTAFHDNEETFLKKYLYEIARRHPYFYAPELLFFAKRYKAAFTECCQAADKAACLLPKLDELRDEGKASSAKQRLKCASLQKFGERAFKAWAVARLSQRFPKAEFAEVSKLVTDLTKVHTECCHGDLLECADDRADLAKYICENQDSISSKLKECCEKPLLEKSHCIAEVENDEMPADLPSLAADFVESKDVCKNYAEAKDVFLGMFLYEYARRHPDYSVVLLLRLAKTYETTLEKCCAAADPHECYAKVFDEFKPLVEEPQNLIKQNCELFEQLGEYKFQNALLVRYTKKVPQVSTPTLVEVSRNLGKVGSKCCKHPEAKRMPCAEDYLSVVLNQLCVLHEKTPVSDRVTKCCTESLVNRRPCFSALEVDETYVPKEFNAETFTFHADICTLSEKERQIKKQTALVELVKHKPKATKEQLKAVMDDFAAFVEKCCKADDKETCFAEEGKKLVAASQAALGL

In turn, `COC(=O)CCCCCOc1ccc(/C=C/c2cc(O)cc(O)c2)cc1` gave a Ka in series [1] of 3.05 ×10⁵ /M. Further, the solubility was 0.032 mg in series [2] and 0.085 mg in series [3].

With `Oc1ccc(/C=C/c2cc(O)cc(O)c2)cc1` [RESVERATROL], in series [1], the Ka is reported as 1.64 ×10⁵ /M. In addition, the solubility in series [2] and in series [3] was 3.24 mg in each case.

For the molecule `O=C(O)CCCCCOc1ccc(/C=C/c2cc(O)cc(O)c2)cc1` [RESVERATROL HEXANOIC ACID], the Ka was determined as 31.2 ×10⁵ /M in series [4]; 67 ×10⁵ /M in series [1]; 26.2 ×10⁵ /M in series [6] (human, isolated protein, 4 µM). For the same molecule, the Activity in series [5] worked out at 20%. For the same molecule, the values for the solubility in series [2] and in series [3] were 4.52 mg and 10.54 mg, respectively. Also, the Kd in series [6] is 382 nM.

As to `O=C(O)COc1ccc(/C=C/c2cc(O)cc(O)c2)cc1`, the Ka in series [1] was 2.95 ×10⁵ /M. Moreover, the solubility was 80.91 mg in series [2], 313.8 mg in series [3] and 867.8 mg in series [7]. Besides, the Activity in series [8] is 50%.

`CCOC(=O)COc1ccc(/C=C/c2cc(O)cc(O)c2)cc1` yielded a Ka in series [1] of 1.14 ×10⁵ /M. Moreover, the solubility came out at 1.93 mg in series [2] and 1.4 mg in series [3].

For orientation: Kd means the free concentration of one partner at which half of the binding sites on the other are occupied at equilibrium, for simple one-to-one binding.
